Results taken from ChEMBL document CHEMBL3525935, “Inhibition of P-glycoprotein leads to improved oral bioavailability of compound K, an anticancer metabolite of red ginseng extract produced by gut microflora” (Drug Metab Dispos, 2012).
Calls of active or inactive are those of the source. No cut-off for these calls is given here.

Experiments:
LM1 = test: Cytotoxicity against mouse LM1 cells assessed as cell growth inhibition upto 100 uM after 48 hrs by MTT assay; format: functional, cell-based
How it was run: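 LM1 cells, a metastatic line derived from A/J mice, grown in DMEM with 10% FBS, 2 mM glutamine, penicillin/streptomycin and 1% nonessential amino acids. Seeded at 5×10^3 cells/well in 96-well plates, fed daily, and used 2–3 days after seeding.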

[1] = AUC (0 to time) in wildtype FVB mouse at 10 mg/kg, po; format: ADME, organism-based; design: dose 10 mg/kg, route oral; conditions: plasma
How it was run: (§1)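 Male mice aged 6–10 weeks, MDR1a/b knockout or wild-type FVB, fasted overnight. Single 10 mg/kg gavage dose in an oral suspending vehicle. Ten timed tail-snip blood samples (20–25 μl) were taken under isoflurane. Blood levels were measured by UPLC-MS; the standard curve spanned 19.5 nM–10 μM, with LLOQ 9.8 nM. Five mice per group; mean ± S.D.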

[2] = Drug recovery in MDCK2 cells at 2 uM; format: ADME, cell-based, Canis lupus familiaris, MDCK-II; conditions: dog, MDCK; read-out: Drug recovery
How it was run: (§2)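 Monolayers of Caco-2 (TC7; TEER >445 Ω/cm² for quality control), parental MDCKII, or MDR1-MDCKII cells. Bidirectional transport of 2 μM substrate in HBSS, pH 7.4 on both sides. Outputs were Pa-b, Pb-a and efflux ratio Pb-a/Pa-b, plus mass-balance recovery. Intracellular amount was measured at the end of transport and normalised to lysate protein (BCA). Three independent experiments.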

[3] = Efflux ratio of permeability from basolateral to apical side over apical to basolateral side in MDCK2 cells at 2 uM; format: ADME, cell-based, Canis lupus familiaris, MDCK-II; conditions: dog, MDCK; how it was run: as §2
[4] = Drug uptake in MDCK2-MDR1 cells assessed as intracellular level measured per mg of protein at 2 uM; format: ADME, cell-based, Canis lupus familiaris; conditions: dog, mdck-ii; how it was run: as §2
[5] = Drug uptake in human Caco2 cells assessed as intracellular level measured per mg of protein at 2 uM; format: ADME, cell-based; conditions: caco-2, 2 µM; how it was run: as §2
MDR1 [6] = test: Efflux ratio of permeability from basolateral to apical side over apical to basolateral side in MDCK2-MDR1 cells at 2 uM; format: ADME, cell-based, Canis lupus familiaris; conditions: dog, MDCK-MDR1; how it was run: as §2
[7] = Mean residence time (infinity) in MDR1a/b(-/-) FVB mouse at 10 mg/kg, po; format: ADME, organism-based; design: dose 10 mg/kg, route oral; conditions: in vivo; how it was run: as §1
[8] = Tmax in wildtype FVB mouse at 10 mg/kg, po; format: ADME, organism-based; design: dose 10 mg/kg, route oral; conditions: in vivo; how it was run: as §1
[9] = Cmax in wildtype FVB mouse at 10 mg/kg, po; format: ADME, organism-based; design: dose 10 mg/kg, route oral; conditions: in vivo; how it was run: as §1
[10] = Efflux ratio of permeability from basolateral to apical side over apical to basolateral side in human Caco2 cells at 2 uM; format: ADME, cell-based; conditions: Caco-2; how it was run: as §2
MDR1 [11] = test: Permeability across basolateral to apical side in MDCK2-MDR1 cells at 2 uM; format: ADME, cell-based, Canis lupus familiaris, MDCK-II; conditions: dog, MDCK-MDR1; read-out: permeability; how it was run: as §2
[12] = AUC (0 to time) in MDR1a/b(-/-) FVB mouse at 10 mg/kg, po; format: ADME, organism-based; design: dose 10 mg/kg, route oral; conditions: plasma; how it was run: as §1
[13] = Mean residence time (infinity) in wildtype FVB mouse at 10 mg/kg, po; format: ADME, organism-based; design: dose 10 mg/kg, route oral; conditions: in vivo; how it was run: as §1
MDR1 [14] = test: Permeability across apical to basolateral side in MDCK2-MDR1 cells at 2 uM; format: ADME, cell-based, Canis lupus familiaris, MDCK-II; conditions: dog, MDCK-MDR1; read-out: permeability; how it was run: as §2
[15] = Drug elimination rate in MDR1a/b(-/-) FVB mouse at 10 mg/kg, po; format: ADME, organism-based; design: dose 10 mg/kg, route oral; conditions: in vivo; how it was run: as §1
[16] = Half life in wildtype FVB mouse at 10 mg/kg, po; format: ADME, organism-based; design: dose 10 mg/kg, route oral; conditions: in vivo; how it was run: as §1
[17] = AUC (0 to infinity) in wildtype FVB mouse at 10 mg/kg, po; format: ADME, organism-based; design: time infinity, dose 10 mg/kg, route oral; conditions: plasma; how it was run: as §1
[18] = Drug uptake in human Caco2 cells assessed as intracellular level measured per mg of protein at 2 uM in presence of 20 uM cyclosporine A P-gp inhibitor; format: ADME, cell-based; conditions: caco-2, 2 µM
How it was run: (§3)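 Caco-2 (TC7) monolayers, 2 μM substrate transported in HBSS at pH 7.4. Cyclosporine A (20 μM) or verapamil (50 μM) was added to the apical side. Intracellular amount was measured at the end of transport and normalised to lysate protein (BCA), in nmol/mg. Three independent experiments.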

[19] = Permeability across basolateral to apical side in MDCK2 cells at 2 uM; format: ADME, cell-based, Canis lupus familiaris, MDCK-II; conditions: dog, MDCK; read-out: permeability; how it was run: as §2
[20] = Drug elimination rate in wildtype FVB mouse at 10 mg/kg, po; format: ADME, organism-based; design: dose 10 mg/kg, route oral; conditions: in vivo; how it was run: as §1
[21] = Drug uptake in human Caco2 cells assessed as intracellular level measured per mg of protein at 2 uM in presence of 50 uM verapamil P-gp inhibitor; format: ADME, cell-based; conditions: caco-2, 2 µM; how it was run: as §3
[22] = Permeability across basolateral to apical side in human Caco2 cells at 2 uM; format: ADME, cell-based; conditions: Caco-2, read-out: permeability; how it was run: as §2
MDR1 [23] = test: Drug recovery in MDCK2-MDR1 cells at 2 uM; format: ADME, cell-based, Canis lupus familiaris, MDCK-II; conditions: dog, MDCK-MDR1; read-out: Drug recovery; how it was run: as §2
[24] = Cytotoxicity against mouse LM1 cells assessed as cell growth inhibition after 48 hrs by MTT assay; format: functional, cell-based; conditions: LM1, 48 h
[25] = Half life in MDR1a/b(-/-) FVB mouse at 10 mg/kg, po; format: ADME, organism-based; design: dose 10 mg/kg, route oral; conditions: in vivo; how it was run: as §1
[26] = Permeability across apical to basolateral side in MDCK2 cells at 2 uM; format: ADME, cell-based, Canis lupus familiaris, MDCK-II; conditions: dog, MDCK; read-out: permeability; how it was run: as §2
[27] = Oral bioavailability in rat; format: ADME, organism-based; conditions: in vivo
[28] = Cmax in MDR1a/b(-/-) FVB mouse at 10 mg/kg, po; format: ADME, organism-based; design: dose 10 mg/kg, route oral; conditions: in vivo; how it was run: as §1
[29] = Permeability across apical to basolateral side in human Caco2 cells at 2 uM; format: ADME, cell-based; conditions: Caco-2, read-out: permeability; how it was run: as §2
[30] = Drug recovery in human Caco2 cells at 2 uM; format: ADME, cell-based; conditions: Caco-2, read-out: Drug recovery; how it was run: as §2
[31] = Tmax in MDR1a/b(-/-) FVB mouse at 10 mg/kg, po; format: ADME, organism-based; design: dose 10 mg/kg, route oral; conditions: in vivo; how it was run: as §1
[32] = AUC (0 to infinity) in MDR1a/b(-/-) FVB mouse at 10 mg/kg, po; format: ADME, organism-based; design: time infinity, dose 10 mg/kg, route oral; conditions: plasma; how it was run: as §1
[33] = Drug uptake in MDCK2 cells assessed as intracellular level measured per mg of protein at 2 uM; format: ADME, cell-based, Canis lupus familiaris; conditions: dog, mdck-ii; how it was run: as §2
[34] = Permeability across apical to basolateral side in human Caco2 cells; conditions: Caco-2
[35] = Efflux ratio of permeability from basolateral to apical side over apical to basolateral side in human Caco2 cells; conditions: Caco-2

Question: Which “growth inhibition (GI)” value (LM1) does the source give for `CC(C)=CCC[C@](C)(O[C@@H]1O[C@H](CO)[C@@H](O)[C@H](O)[C@H]1O)[C@H]1CC[C@]2(C)[C@@H]1[C@H](O)C[C@@H]1[C@@]3(C)CC[C@H](O[C@@H]4O[C@H](CO)[C@@H](O)[C@H](O)[C@H]4O)C(C)(C)[C@@H]3CC[C@]12C` here?
Answer: inactive

Question: With `CC(C)=CCC[C@](C)(O[C@@H]1O[C@H](CO)[C@@H](O)[C@H](O)[C@H]1O)[C@H]1CC[C@]2(C)[C@@H]1[C@H](O)C[C@@H]1[C@@]3(C)CC[C@H](O)C(C)(C)[C@@H]3CC[C@]12C` as the molecule, how does the AUC [1] read?
Answer: 0.66 µM·h

Question: And the recovery at 2 µM [2]?
Answer: 85%

Question: What about the efflux ratio at 2 µM [3] of the same molecule?
Answer: 1.8

Question: And the Drug uptake [4]?
Answer: 0.08 nmol/mg

Question: What about the Drug uptake [5] of the same molecule?
Answer: 0.01 nmol/mg

Question: What about the efflux ratio at 2 µM (MDR1 [6]) of the same molecule?
Answer: 18.2

Question: And the MRT inf [7]?
Answer: 30.7 h

Question: What about the Tmax [8] of the same molecule?
Answer: 2.8 h

Question: What about the Cmax [9] of the same molecule?
Answer: 130 nM

Question: What about the efflux ratio at 2 µM [10] of the same molecule?
Answer: 26.6

Question: What about the Papp B→A at 2 µM (MDR1 [11]) of the same molecule?
Answer: 33.6 ×10⁻⁶ cm/s

Question: And the AUC [12]?
Answer: 7.7 µM·h

Question: And the MRT inf [13]?
Answer: 7.82 h

Question: What about the Papp A→B at 2 µM (MDR1 [14]) of the same molecule?
Answer: 1.84 ×10⁻⁶ cm/s

Question: What about the k el [15] of the same molecule?
Answer: 1.11e-05 s⁻¹

Question: And the half-life [16]?
Answer: 5.87 h

Question: What about the AUC(0-inf) [17] of the same molecule?
Answer: 0.75 µM·h

Question: And the Drug uptake [18]?
Answer: 0.15 nmol/mg

Question: And the Papp B→A at 2 µM [19]?
Answer: 1.13 ×10⁻⁶ cm/s

Question: And the k el [20]?
Answer: 3.61e-05 s⁻¹

Question: And the Drug uptake [21]?
Answer: 0.5 nmol/mg

Question: And the Papp B→A at 2 µM [22]?
Answer: 31 ×10⁻⁶ cm/s

Question: And the recovery at 2 µM (MDR1 [23])?
Answer: 85%

Question: And the IC50 [24]?
Answer: 18.4 µM

Question: And the half-life [25]?
Answer: 18.7 h

Question: And the Papp A→B at 2 µM [26]?
Answer: 0.58 ×10⁻⁶ cm/s

Question: What about the bioavailability [27] of the same molecule?
Answer: 5%

Question: And the Cmax [28]?
Answer: 530 nM

Question: What about the Papp A→B at 2 µM [29] of the same molecule?
Answer: 1.16 ×10⁻⁶ cm/s

Question: And the recovery at 2 µM [30]?
Answer: 85%

Question: What about the Tmax [31] of the same molecule?
Answer: 5.6 h

Question: And the AUC(0-inf) [32]?
Answer: 17.6 µM·h

Question: What about the Drug uptake [33] of the same molecule?
Answer: 0.27 nmol/mg

Question: Which Papp A→B [34] does the source give for `C[C@H]1O[C@@H](O[C@H]2[C@@H](O)C[C@H](O[C@H]3[C@@H](O)C[C@H](O[C@H]4CC[C@@]5(C)[C@H](CC[C@@H]6[C@@H]5C[C@@H](O)[C@]5(C)[C@@H](C7=CC(=O)OC7)CC[C@]65O)C4)O[C@@H]3C)O[C@@H]2C)C[C@H](O)[C@@H]1O` [DIGOXIN] here?
Answer: 1.48 ×10⁻⁶ cm/s

Question: And the efflux ratio at 2 µM (MDR1 [6])?
Answer: 64

Question: What about the Papp A→B at 2 µM (MDR1 [14]) of the same molecule?
Answer: 0.298 ×10⁻⁶ cm/s

Question: What about the efflux ratio [35] of the same molecule?
Answer: 21
